Active and inactive are the calls of the source. The rule behind the calls is not given here.
Legend:
Format in all cases: functional, organism-based
Escherichia coli [1] = experiment: Antiadherent activity against P-fimbriated Escherichia coli in human erythrocyte assessed as suppression of agglutination using latex beads coated with P receptor analogue at 2.4 mg/ml
Method in brief: (§1)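 Uropathogenic P-fimbriated E. coli from patient urine, grown in tryptose broth 16 h at 37 °C, then overnight on CFA plates. Washed cells at 5 × 10^8/mL in PBS pH 7.0. Compounds in PBS neutralized with 1 N NaOH, 2-fold serial dilutions, 30 µL with 10 µL bacteria for 10 min at RT with shaking. 3% A1 Rh+ human RBCs or P-receptor-coated latex beads added separately, 20 min RT. Agglutination suppression scored microscopically (+/−).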

Escherichia coli [2] = experiment: Antiadherent activity against P-fimbriated Escherichia coli in human erythrocyte assessed as suppression of agglutination using latex beads coated with P receptor analogue at 0.15 mg/ml; method in brief: as §1
Escherichia coli [3] = experiment: Antiadherent activity against P-fimbriated Escherichia coli in human erythrocyte assessed as suppression of agglutination using latex beads coated with P receptor analogue at 0.3 mg/ml; method in brief: as §1
Escherichia coli [4] = experiment: Antiadherent activity against P-fimbriated Escherichia coli in human erythrocyte assessed as suppression of agglutination using latex beads coated with P receptor analogue at 0.6 mg/ml; method in brief: as §1
Escherichia coli [5] = experiment: Antiadherent activity against P-fimbriated Escherichia coli in human erythrocyte assessed as suppression of agglutination using latex beads coated with P receptor analogue at 1.2 mg/ml; method in brief: as §1

## Oc1cc(O)c2c(c1)O[C@H](c1ccc(O)c(O)c1)[C@H](O)[C@H]2c1c(O)cc2c(c1O)[C@@H]1c3c(cc(O)c4c3O[C@H](c3ccc(O)c(O)c3)[C@H](O)C4)O[C@](c3ccc(O)c(O)c3)(O2)[C@@H]1O
Escherichia coli [1]
  Activity: Active
Escherichia coli [2]
  Activity: inactive
Escherichia coli [3]
  Activity: Active
Escherichia coli [4]
  Activity: Active
Escherichia coli [5]
  Activity: Active

## Oc1cc(O)c2c(c1)O[C@@]1(c3ccc(O)c(O)c3)Oc3cc(O)c4c(c3[C@@H]2[C@H]1O)O[C@H](c1ccc(O)c(O)c1)[C@H](O)C4
Escherichia coli [1]
  Activity: Active
Escherichia coli [2]
  Activity: inactive
Escherichia coli [3]
  Activity: inactive
Escherichia coli [4]
  Activity: inactive
Escherichia coli [5]
  Activity: inactive

## Oc1cc(O)c2c(c1)O[C@@]1(c3ccc(O)c(O)c3)Oc3cc(O)c4c(c3[C@@H]2[C@H]1O)O[C@H](c1ccc(O)c(O)c1)[C@H](O)[C@H]4c1c(O)cc(O)c2c1O[C@H](c1ccc(O)c(O)c1)[C@H](O)C2 [CINNAMTANNIN B1]
Escherichia coli [1]
  Activity: Active
Escherichia coli [2]
  Activity: Not Active
Escherichia coli [3]
  Activity: Active
Escherichia coli [4]
  Activity: Active
Escherichia coli [5]
  Activity: Active

## Oc1cc(O)c2c(c1)O[C@H](c1ccc(O)c(O)c1)[C@H](O)[C@H]2c1c(O)cc(O)c2c1O[C@H](c1ccc(O)c(O)c1)[C@H](O)C2
Escherichia coli [1]
  Activity: inactive
Escherichia coli [2]
  Activity: inactive
Escherichia coli [3]
  Activity: inactive
Escherichia coli [4]
  Activity: inactive
Escherichia coli [5]
  Activity: inactive

## Oc1cc(O)c2c(c1)O[C@H](c1ccc(O)c(O)c1)[C@H](O)[C@H]2c1c(O)cc(O)c2c1O[C@@]1(c3ccc(O)c(O)c3)Oc3cc(O)c4c(c3[C@@H]2[C@H]1O)O[C@H](c1ccc(O)c(O)c1)[C@H](O)C4
Escherichia coli [1]
  Activity: Active
Escherichia coli [2]
  Activity: inactive
Escherichia coli [3]
  Activity: inactive
Escherichia coli [4]
  Activity: Active
Escherichia coli [5]
  Activity: Active

## Oc1cc(O)c2c(c1)O[C@H](c1ccc(O)c(O)c1)[C@H](O)C2
Escherichia coli [1]
  Activity: inactive
Escherichia coli [2]
  Activity: inactive
Escherichia coli [3]
  Activity: inactive
Escherichia coli [4]
  Activity: inactive
Escherichia coli [5]
  Activity: inactive

— ChEMBL document CHEMBL1155581, “A-Type proanthocyanidin trimers from cranberry that inhibit adherence of uropathogenic P-fimbriated Escherichia coli” (J Nat Prod, 2000)
